Test results published in ChEMBL document CHEMBL1143777, “Synthesis of some bioactive 2-bromo-5-methoxy-N'-[4-(aryl)-1,3-thiazol-2-yl]benzohydrazide derivatives” (2007).
In brackets after ≈: the same amount, converted by molar mass.

What was measured:
Pseudomonas aeruginosa = experiment: Antibacterial activity against Pseudomonas aeruginosa by disc diffusion method; format: functional
Mus musculus [1] = experiment: Analgesic activity against acetic acid-induced writhing in Swiss Albino mouse assessed as protection at 50 mg/kg, po; format: functional
Outline: (§1)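 Mice were dosed with the test agent or diclofenac sodium (2.5 mg/kg). One hour later, writhing was induced by ip injection of 0.6% acetic acid in distilled water at 10 ml/kg. Writhes were counted for 15 min right after the acetic acid injection, and percentage protection was calculated.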

Aspergillus fumigatus = experiment: Antifungal activity against Aspergillus fumigatus by serial plate dilution method; format: functional
Trichophyton benhamiae = experiment: Antifungal activity against Trichophyton mentagrophytes by serial plate dilution method; format: functional, Arthroderma benhamiae
Talaromyces marneffei = experiment: Antifungal activity against Penicillium marneffei by serial plate dilution method; format: functional
Staphylococcus aureus = experiment: Antibacterial activity against Staphylococcus aureus by disc diffusion method; format: functional
Aspergillus flavus = experiment: Antifungal activity against Aspergillus flavus by serial plate dilution method; format: functional
Escherichia coli = experiment: Antibacterial activity against Escherichia coli by disc diffusion method; format: functional
[2] = Antiproliferative activity against NCI-H cells assessed as growth at 100 uM after 48 hrs; format: functional; details: Homo sapiens, read-out: Activity
Outline: (§2)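 This was the NCI primary three-cell-line, one-dose screen (lung NCI-H, breast MCF-7, CNS SF-268). Cells were inoculated on preincubated microtiter plates, and the agent was added at a single concentration. Cultures were incubated for 48 h. The endpoint was determined with sulphorhodamine B protein staining, with negative growth values indicating cell kill.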

Klebsiella pneumoniae = experiment: Antibacterial activity against Klebsiella pneumoniae by disc diffusion method; format: functional
MCF7 = experiment: Antiproliferative activity against MCF7 cells assessed as growth at 100 uM after 48 hrs; format: functional; details: Homo sapiens, MCF7, 48 h; read-out: Activity; outline: as §2
SF-268 = experiment: Antiproliferative activity against SF268 cells assessed as growth at 100 uM after 48 hrs; format: functional; details: Homo sapiens, SF-268, 48 h; read-out: Activity; outline: as §2
SR = experiment: Antiproliferative activity against SR cells after 48 hrs; format: functional; details: Homo sapiens
Outline: (§3)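 This was the NCI 60-cell-line panel (lung, colon, melanoma, renal, ovarian, CNS, leukemia), with compounds tested over a five-dose range.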

MOLT-4 = experiment: Antiproliferative activity against MOLT4 cells after 48 hrs; format: functional; details: Homo sapiens, MOLT-4, 48 h; outline: as §3
RPMI-8226 = experiment: Antiproliferative activity against RPMI8226 cells after 48 hrs; format: functional; details: Homo sapiens, RPMI-8226, 48 h; outline: as §3
Mus musculus [3] = experiment: Analgesic activity against acetic acid-induced writhing in Swiss Albino mouse assessed as protection at 2.5 mg/kg, po; format: functional; outline: as §1
[4] = read-out: LC50 (the source's name)

Compound | MIC (Pseudomonas aeruginosa) [µg/mL] | MIC (Aspergillus fumigatus) [µg/mL] | MIC (Trichophyton benhamiae) [µg/mL] | MIC (Talaromyces marneffei) [µg/mL] | MIC (Staphylococcus aureus) [µg/mL] | MIC (Aspergillus flavus) [µg/mL] | MIC (Klebsiella pneumoniae) [µg/mL] | Activity (Mus musculus [1]) [%] | growth at 100 µM [2] [%] | growth at 100 µM (MCF7) [%] | growth at 100 µM (SF-268) [%] | other results
COc1ccc(Br)c(C(=O)NNc2nc(-c3ccc(O)c(C(N)=O)c3)cs2)c1 | – | 12.5 (≈ 27 µM) | 12.5 (≈ 27 µM) | 12.5 (≈ 27 µM) | 12.5 (≈ 27 µM) | 60 (≈ 130 µM) | 12.5 (≈ 27 µM) | 56.25 | 17 | 19 | 55 | GI50 (SR): 29.8 µM; TGI (SR): ≥ 100 µM; CC50 (SR; [4]): ≥ 100 µM; GI50 (MOLT-4): 22.6 µM; TGI (MOLT-4): 57 µM; CC50 (MOLT-4; [4]): ≥ 100 µM; GI50 (RPMI-8226): 27.9 µM; TGI (RPMI-8226): 92.5 µM; CC50 (RPMI-8226; [4]): ≥ 100 µM
COc1ccc(Br)c(C(=O)NNc2nc(-c3cc4ccccc4oc3=O)cs2)c1 | – | – | – | 12.5 (≈ 26.5 µM) | 50 (≈ 106 µM) | – | – | 37.5 | – | – | – | MIC (Escherichia coli): 50 µg/mL (≈ 106 µM)
COc1ccc(Br)c(C(=O)NNc2nc(-c3ccccc3)cs2)c1 | – | – | – | – | – | – | – | 12.5 | – | – | – | –
O=C([O-])Cc1ccccc1Nc1c(Cl)cccc1Cl.[Na+] [DICLOFENAC SODIUM] | – | – | – | – | – | – | – | – | – | – | – | Activity (Mus musculus [3]): 62.5%

Further lines, with some results ahead:

MIC (Pseudomonas aeruginosa) [µg/mL] | MIC (Aspergillus fumigatus) [µg/mL] | MIC (Trichophyton benhamiae) [µg/mL] | MIC (Talaromyces marneffei) [µg/mL] | MIC (Staphylococcus aureus) [µg/mL] | MIC (Aspergillus flavus) [µg/mL] | MIC (Klebsiella pneumoniae) [µg/mL] | Compound | Activity (Mus musculus [1]) [%] | growth at 100 µM [2] [%] | growth at 100 µM (MCF7) [%] | growth at 100 µM (SF-268) [%] | other results
50 (≈ 115 µM) | 50 (≈ 115 µM) | – | – | – | – | – | COc1ccc(-c2csc(NNC(=O)c3cc(OC)ccc3Br)n2)cc1 | 25 | – | – | – | –
– | 10 (≈ 18.1 µM) | 12.5 (≈ 22.7 µM) | 12.5 (≈ 22.7 µM) | 50 (≈ 90.7 µM) | – | – | COc1ccc(Br)c(C(=O)NNc2nc(-c3cc4cc(Br)ccc4oc3=O)cs2)c1 | 50 | – | – | – | –
6.25 (≈ 14.3 µM) | 50 (≈ 115 µM) | – | – | 50 (≈ 115 µM) | 12.5 (≈ 28.7 µM) | 12.5 (≈ 28.7 µM) | COc1ccc(Br)c(C(=O)NNc2nc(-c3ccc(O)c(O)c3)cs2)c1 | 12.5 | 101 | 86 | 111 | MIC (Escherichia coli): 50 µg/mL (≈ 115 µM)
50 (≈ 114 µM) | – | 50 (≈ 114 µM) | – | – | 50 (≈ 114 µM) | – | COc1ccc(Br)c(C(=O)NNc2nc(-c3ccc(Cl)cc3)cs2)c1 | 43.75 | – | – | – | –
– | 12.5 (≈ 28.4 µM) | 12.5 (≈ 28.4 µM) | 12.5 (≈ 28.4 µM) | – | 50 (≈ 114 µM) | 50 (≈ 114 µM) | COc1ccc(Br)c(C(=O)NNc2nc(-c3ccnc(Cl)c3)cs2)c1 | 37.5 | 95 | 87 | 111 | –
– | < 16 | < 16 | < 16 | – | < 16 | – | CCC(C)n1ncn(-c2ccc(N3CCN(c4ccc(OC[C@H]5CO[C@](Cn6cncn6)(c6ccc(Cl)cc6Cl)O5)cc4)CC3)cc2)c1=O (stereo not given in full) [ITRACONAZOLE] | – | – | – | – | –
